Assays:
[1] = target: T1, Arachidonate 5-lipoxygenase (Bos taurus, UniProt Q9BEG3); assay: Inhibition of 5-lipoxygenase in bovine polymorphonuclear leukocytes; format: cell-based
T1 sequence (Q9BEG3 whole entry): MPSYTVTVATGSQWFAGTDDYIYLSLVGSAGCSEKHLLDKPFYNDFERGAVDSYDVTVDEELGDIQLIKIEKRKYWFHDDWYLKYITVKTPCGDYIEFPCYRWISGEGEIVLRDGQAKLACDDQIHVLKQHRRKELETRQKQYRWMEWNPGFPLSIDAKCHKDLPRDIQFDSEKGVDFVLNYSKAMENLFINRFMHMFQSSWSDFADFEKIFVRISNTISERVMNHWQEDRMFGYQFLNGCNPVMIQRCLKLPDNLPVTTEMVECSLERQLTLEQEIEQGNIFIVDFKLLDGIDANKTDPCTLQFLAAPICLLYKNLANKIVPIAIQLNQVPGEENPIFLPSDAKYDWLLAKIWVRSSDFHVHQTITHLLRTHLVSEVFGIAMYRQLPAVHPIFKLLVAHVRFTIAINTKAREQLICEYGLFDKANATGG
How it was run: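 Bovine PMNL (10^7 cells/mL) were stimulated with Ca-ionophore. Compound was preincubated for 15 min at 37 °C.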

Liposome = assay: Inhibition of 2,2'-azobis(2-aminopropane)hydrochloride (AAPH) induced lipid peroxidation in bovine brain phospholipid liposomes; format: functional, subcellular, Bos taurus
[2] = Reducing activity against 2,2-diphenyl-1-picrylhydrazyl (DPPH) with equimolar compound; format: functional
How it was run: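 Test compound and DPPH, each 10⁻⁴ M in acetone/PBS (1-1 v/v), mixed 1 mL + 1 mL. DPPH reduction followed spectrophotometrically at 516 nm. Reciprocal DPPH concentration plotted against time gave straight lines, and second-order rate constants (M⁻¹ s⁻¹) were taken from the slopes. Values are means, N = 3-6. Highly reactive compounds gave approximate values only.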

[3] = Partition coefficient (logP) (HPLC); format: physicochemical; settings: octanol/water
How it was run: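 Reversed-phase HPLC with MeOH/water/HOAc (77-23-0.1) as eluant, adjusted to pH 5.5 with concentrated NH3.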

[4] = Deoxyribose degradation as a measure of hydroxy radical formation.; format: functional
How it was run: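 2-Deoxy-D-ribose (2 mM) was incubated with FeCl3 (0.1 mM) and compound (75 μM) in KH2PO4-KOH buffer pH 7.4 (30 mM) for 2 h at 37 °C with shaking. TBA-reactive material was read at 532 nm. Result is µmol malondialdehyde per mmol deoxyribose.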

HaCaT = assay: Antiproliferative activity against HaCaT cells; format: functional, cell-based; settings: Homo sapiens
How it was run: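 HaCaT human keratinocytes were kept in DMEM with 10% FCS, penicillin and streptomycin at 37 °C under 8% CO2. After 48 h the cells were detached with trypsin/EDTA and counted by phase-contrast microscopy.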

Compound	IC50 [1]	IC50 (Liposome)	kDPPH [2]	logP [3]	DD (uM of MDA mM-1) [4]	IC50 (HaCaT)
COc1ccc(Cc2cc(O)c3c(c2)Cc2cccc(O)c2C3=O)c(OC)c1	> 30 µM	> 200 µM	10.3 M⁻¹ s⁻¹	5.34	0.32	0.4 µM
COC(=O)c1ccccc1Cc1ccc2c(c1O)C(=O)c1c(O)cccc1C2	> 30 µM	–	11.4 M⁻¹ s⁻¹	5.24	< 0.15	–
COc1ccc(OC)c(Cc2cc(O)c3c(c2)Cc2cccc(O)c2C3=O)c1	> 30 µM	–	14.8 M⁻¹ s⁻¹	5.17	0.51	0.2 µM
O=C(O)c1ccc(Cc2ccc3c(c2O)C(=O)c2c(O)cccc2C3)cc1	–	62 µM	9.9 M⁻¹ s⁻¹	4.1	< 0.25	–
O=C1c2c(O)cccc2Cc2ccc(Cc3cc(O)ccc3O)c(O)c21	0.9 µM	7 µM	> 100 M⁻¹ s⁻¹	3.33	1.46	0.7 µM
O=C1c2c(O)cccc2Cc2ccc(CCc3ccccc3)c(O)c21	> 30 µM	110 µM	16.1 M⁻¹ s⁻¹	6.23	< 0.15	–
O=C1c2c(O)cccc2Cc2ccc(CCCc3ccc(O)cc3)c(O)c21	2 µM	50 µM	> 100 M⁻¹ s⁻¹	5.27	< 0.15	0.4 µM
O=C1c2c(O)cccc2Cc2ccc(CCCc3ccccc3)c(O)c21	11 µM	67 µM	11.1 M⁻¹ s⁻¹	6.44	0.56	> 5 µM
O=C1c2c(O)cccc2Cc2ccc(Cc3ccc(O)c(O)c3)c(O)c21	4 µM	–	> 100 M⁻¹ s⁻¹	4.01	1.82	0.4 µM
COc1cc(CCCc2ccc3c(c2O)C(=O)c2c(O)cccc2C3)cc(OC)c1OC	6 µM	–	> 100 M⁻¹ s⁻¹	5.64	< 0.15	2 µM
COc1ccc(OC)c(Cc2ccc3c(c2O)C(=O)c2c(O)cccc2C3)c1	> 30 µM	> 200 µM	> 100 M⁻¹ s⁻¹	5.72	< 0.15	–
O=C1c2c(O)cccc2Cc2ccc(Cc3cccc(Oc4ccccc4)c3)c(O)c21	> 30 µM	–	6.4 M⁻¹ s⁻¹	6.35	< 0.15	–
O=C1c2c(O)cccc2Cc2ccc(CCCCc3ccccc3)c(O)c21	> 30 µM	112 µM	10.4 M⁻¹ s⁻¹	6.81	< 0.15	–
COc1ccc(Cc2cc(O)c3c(c2)Cc2cccc(O)c2C3=O)cc1	> 30 µM	33 µM	11.2 M⁻¹ s⁻¹	5.3	< 0.15	0.3 µM
O=C(O)c1ccccc1Cc1ccc2c(c1O)C(=O)c1c(O)cccc1C2	4 µM	42 µM	16.9 M⁻¹ s⁻¹	4.48	1.2	> 5 µM
O=C(c1ccccc1)c1cc(O)c2c(c1)Cc1cccc(O)c1C2=O	> 30 µM	40 µM	> 100 M⁻¹ s⁻¹	4.83	1.97	–
COc1ccc(C(=O)c2cc(O)c3c(c2)Cc2cccc(O)c2C3=O)cc1	> 30 µM	–	> 100 M⁻¹ s⁻¹	4.83	0.98	1.7 µM

Compound	IC50 [1]	IC50 (Liposome)	kDPPH [2]	logP [3]	DD (uM of MDA mM-1) [4]	IC50 (HaCaT)
O=C1c2c(O)cccc2Cc2cc(Cc3cc(O)ccc3O)cc(O)c21	–	3 µM	> 100 M⁻¹ s⁻¹	3.2	1.74	0.4 µM
O=C1c2c(O)cccc2Cc2ccc(Cc3ccc(C(F)(F)F)cc3)c(O)c21	> 30 µM	–	3.7 M⁻¹ s⁻¹	5.92	< 0.15	> 5 µM
O=C1c2c(O)cccc2Cc2ccc(Cc3ccccc3)c(O)c21	> 30 µM	98 µM	11.2 M⁻¹ s⁻¹	5.61	< 0.25	> 5 µM
COc1ccc(CCCc2ccc3c(c2O)C(=O)c2c(O)cccc2C3)cc1	30 µM	–	14 M⁻¹ s⁻¹	6.46	< 0.15	> 5 µM
COc1ccccc1Cc1ccc2c(c1O)C(=O)c1c(O)cccc1C2	> 30 µM	–	12 M⁻¹ s⁻¹	5.62	< 0.25	–
O=C1c2c(O)cccc2Cc2ccc(Cc3ccc(O)cc3O)c(O)c21	5 µM	16 µM	> 100 M⁻¹ s⁻¹	3.68	0.34	1.5 µM
COc1ccc(Cc2ccc3c(c2O)C(=O)c2c(O)cccc2C3)cc1OC	> 30 µM	–	> 100 M⁻¹ s⁻¹	5.79	< 0.15	–
COc1ccc(Cc2ccc3c(c2O)C(=O)c2c(O)cccc2C3)cc1	> 30 µM	–	11.3 M⁻¹ s⁻¹	5.62	< 0.25	–
O=C1c2c(O)cccc2Cc2cc(Cc3ccccc3)cc(O)c21	> 30 µM	64 µM	18.1 M⁻¹ s⁻¹	5.29	< 0.25	–
O=C1c2c(O)cccc2Cc2ccc(Cc3ccc(O)cc3)c(O)c21	7 µM	43 µM	> 100 M⁻¹ s⁻¹	4.66	0.38	0.8 µM
O=C1c2c(O)cccc2Cc2cc(Cc3ccc(O)c(O)c3)cc(O)c21	2 µM	4 µM	> 100 M⁻¹ s⁻¹	3.88	0.41	0.5 µM
CC(Cc1ccc(O)c(O)c1)C(C)Cc1ccc(O)c(O)c1 (centres undefined) [NORDIHYDROGUAIARETIC ACID]	–	2 µM	–	–	–	–
COC(=O)c1ccc(Cc2ccc3c(c2O)C(=O)c2c(O)cccc2C3)cc1	> 30 µM	–	10.4 M⁻¹ s⁻¹	5.34	< 0.25	–
Cc1ccc(C(=O)c2cc(O)c3c(c2)Cc2cccc(O)c2C3=O)cc1	> 30 µM	40 µM	> 100 M⁻¹ s⁻¹	5.14	1.01	–
COc1ccc(Cc2ccc3c(c2O)C(=O)c2c(O)cccc2C3)c(OC)c1	> 30 µM	–	> 100 M⁻¹ s⁻¹	5.04	< 0.15	> 5 µM
O=C1c2c(O)cccc2Cc2ccc(Cc3ccc(Cl)cc3)c(O)c21	> 30 µM	150 µM	19.3 M⁻¹ s⁻¹	5.98	< 0.15	–

— ChEMBL document CHEMBL1127529, “Antipsoriatic anthrones with modulated redox properties. 2. Novel derivatives of chrysarobin and isochrysarobin--antiproliferative activity and 5-lipoxygenase inhibition” (J Med Chem, 1994)
